# Assay results gathered from unrelated publications.
# Read-out: cell growth or viability
Structure (SMILES),cell line,assay,setting,measurement,value
Cc1ncsc1-c1ccc([C@H](C)NC(=O)[C@@H]2C[C@@H](O)CN2C(=O)[C@@H](NC(=O)CCCCCC(=O)N2CCN(CC[C@H](CSc3ccccc3)Nc3ccc(S(=O)(=O)NC(=O)c4ccc(N5CCN(CC6=C(c7ccc(Cl)cc7)CCC(C)(C)C6)CC5)cc4)cc3S(=O)(=O)C(F)(F)F)CC2)C(C)(C)C)cc1,MOLT-4,MTS,48 h,IC50,0.0771 µM
C[C@H](Nc1ccc2c(c1)OCCn1cc(N3C(=O)OC[C@H]3C(F)F)nc1-2)C(N)=O,TCC-SUP,ATP luminescence,5 days,EC50,0.0516 µM
FC(F)(F)c1cc(OCc2cc(-c3ccccc3)no2)c2ccccc2n1,LN-229,MTS,72 h,IC50,32.1 µM
Cc1ncsc1-c1ccc([C@H](C)NC(=O)[C@@H]2C[C@@H](O)CN2C(=O)[C@@H](NC(=O)CCCCCCCCCCS(=O)(=O)NC(=O)c2nc(N3CCc4cccc(C(=O)Nc5nc6ccccc6s5)c4C3)ccc2-c2cnn(CC34CC5CC(CC(C5)C3)C4)c2C)C(C)(C)C)cc1,MOLT-4,MTS,48 h,IC50,0.0341 µM
O=C(C[C@@H](C(F)F)n1ccc(F)n1)N1CCC(O)(Cn2cnc3c(cnn3-c3ccc(F)cc3)c2=O)CC1,LNCaP,CCK-8,0.1235 µM,viability,18.3%
Cc1c(Cl)c(=O)oc2cc(OCCCCSC#N)ccc12,MIA PaCa-2,SRB,,GI50,8.2 µM
O=c1[nH]ncc(NN=Cc2cn(-c3ccccc3)nc2-c2ccccc2)c1Cl,Jurkat,,48 h,CC50,3.66 µM
Cc1c(-c2ccc(N3CCc4cccc(C(=O)Nc5nc6ccccc6s5)c4C3)nc2C(=O)O)cnn1CC12CC3CC(C1)CC(C(=O)NCCOCCOCCOCCNc1cccc4c1C(=O)N(C1CCC(=O)NC1=O)C4=O)(C3)C2 (stereo not shown),MOLT-4,MTS,48 h,IC50,0.0846 µM
Cc1nc(Nc2ncc(C(=O)Nc3c(C)cccc3Cl)s2)cc(N2CC[C@H](O)C2)n1,SU-DHL-2,ATP luminescence,"10 µM, 72 h",inhibition,33%
Nc1nc(S)nc(O)c1N=Cc1cn(-c2ccccc2)nc1-c1ccc(Cl)cc1,Jurkat,,48 h,CC50,> 20 µM
N#CSCCCCOc1ccc2c(-c3ccccc3)cc(=O)oc2c1,MIA PaCa-2,SRB,,GI50,28 µM
COc1ccc(-c2nn(-c3ccccc3)cc2C=Nc2c(N)nc(S)nc2O)cc1,Jurkat,,48 h,CC50,17.3 µM
Cc1ncsc1-c1ccc([C@H](C)NC(=O)[C@@H]2C[C@@H](O)CN2C(=O)[C@@H](NC(=O)CCCCCCCS(=O)(=O)NC(=O)c2nc(N3CCc4cccc(C(=O)Nc5nc6ccccc6s5)c4C3)ccc2-c2cc(C#N)n(CC34CC5CC(CC(C5)C3)C4)c2C)C(C)(C)C)cc1,MOLT-4,MTS,48 h,IC50,0.0202 µM
